The results in this text go back to ChEMBL document CHEMBL4715860 (J Med Chem, 2020).

Each structure is given as a SMILES string. pIC50, pKi: −log10 of the molar value. Calls of active or inactive are those of the source. The rule behind the calls is not given here. Where only a bound is given, the exact number is not on record here.

A short description of data set [1]: Inhibition of mTOR2 in human A2058 cells assessed as reduction in PKB/Akt phosphorylation at Ser473 incubated for 1 hr by Western blot analysis. The data set is classed as cell-based. Conditions: A2058, 1 h. Put shortly:
(§1)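 A2058 cells grown 24 h at 37 °C, then exposed to inhibitor or DMSO for 1 h. Cells were PFA-fixed and stained for pPKB Ser473 or pS6 Ser235/236 by in-cell western with IR-dye secondary antibodies. Signal normalized to tubulin and to DMSO. IC50 from a 7-point (triplicate) or 11-point (duplicate) 1:2 series.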
In general terms: In western blotting, separated proteins are transferred to a membrane and probed.

Data set [2] can be described thus: Inhibition of mTORC1 in human A2058 cells assessed as reduction in RPS6 phosphorylation at S235/236 residue incubated for 1 hrs by Western blot analysis. It counts as cell-based. The following applies: A2058, 1 h. Put shortly:
as §1

For data set [3], the target named is PI3-kinase p110-alpha/p85-alpha (Homo sapiens, UniProt P42336). Kind of data set: Inhibition of alexa fluor 647-labeled kinase tracer 314 binding to recombinant human N-terminal His-tagged p110alpha/p85alpha expressed in baculovirus expression system measured after 60 mins by LanthaScreen TR-FRET assay relative to control.
Chain of PI3-kinase p110-alpha/p85-alpha (P27986 whole entry, the tested form may be a part): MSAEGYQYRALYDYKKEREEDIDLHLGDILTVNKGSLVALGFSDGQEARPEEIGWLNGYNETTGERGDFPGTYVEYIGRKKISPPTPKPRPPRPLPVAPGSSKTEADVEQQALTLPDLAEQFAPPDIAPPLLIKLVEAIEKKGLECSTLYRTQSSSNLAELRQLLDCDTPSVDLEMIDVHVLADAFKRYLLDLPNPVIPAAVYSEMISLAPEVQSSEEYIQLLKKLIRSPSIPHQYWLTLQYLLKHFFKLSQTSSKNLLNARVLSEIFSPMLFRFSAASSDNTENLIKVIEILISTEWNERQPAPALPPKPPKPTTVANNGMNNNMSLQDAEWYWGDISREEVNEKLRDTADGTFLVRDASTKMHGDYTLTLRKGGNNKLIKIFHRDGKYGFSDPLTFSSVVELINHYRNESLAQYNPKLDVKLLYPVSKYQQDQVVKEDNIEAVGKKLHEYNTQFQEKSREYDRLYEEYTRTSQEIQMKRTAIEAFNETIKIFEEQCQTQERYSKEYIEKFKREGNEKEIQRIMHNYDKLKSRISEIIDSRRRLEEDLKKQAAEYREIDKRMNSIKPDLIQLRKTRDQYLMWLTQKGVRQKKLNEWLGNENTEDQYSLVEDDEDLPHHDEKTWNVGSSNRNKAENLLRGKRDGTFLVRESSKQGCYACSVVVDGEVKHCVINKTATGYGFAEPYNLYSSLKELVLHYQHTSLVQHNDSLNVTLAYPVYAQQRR
Chain of PI3-kinase p110-alpha/p85-alpha (P42336 whole entry, the tested form may be a part): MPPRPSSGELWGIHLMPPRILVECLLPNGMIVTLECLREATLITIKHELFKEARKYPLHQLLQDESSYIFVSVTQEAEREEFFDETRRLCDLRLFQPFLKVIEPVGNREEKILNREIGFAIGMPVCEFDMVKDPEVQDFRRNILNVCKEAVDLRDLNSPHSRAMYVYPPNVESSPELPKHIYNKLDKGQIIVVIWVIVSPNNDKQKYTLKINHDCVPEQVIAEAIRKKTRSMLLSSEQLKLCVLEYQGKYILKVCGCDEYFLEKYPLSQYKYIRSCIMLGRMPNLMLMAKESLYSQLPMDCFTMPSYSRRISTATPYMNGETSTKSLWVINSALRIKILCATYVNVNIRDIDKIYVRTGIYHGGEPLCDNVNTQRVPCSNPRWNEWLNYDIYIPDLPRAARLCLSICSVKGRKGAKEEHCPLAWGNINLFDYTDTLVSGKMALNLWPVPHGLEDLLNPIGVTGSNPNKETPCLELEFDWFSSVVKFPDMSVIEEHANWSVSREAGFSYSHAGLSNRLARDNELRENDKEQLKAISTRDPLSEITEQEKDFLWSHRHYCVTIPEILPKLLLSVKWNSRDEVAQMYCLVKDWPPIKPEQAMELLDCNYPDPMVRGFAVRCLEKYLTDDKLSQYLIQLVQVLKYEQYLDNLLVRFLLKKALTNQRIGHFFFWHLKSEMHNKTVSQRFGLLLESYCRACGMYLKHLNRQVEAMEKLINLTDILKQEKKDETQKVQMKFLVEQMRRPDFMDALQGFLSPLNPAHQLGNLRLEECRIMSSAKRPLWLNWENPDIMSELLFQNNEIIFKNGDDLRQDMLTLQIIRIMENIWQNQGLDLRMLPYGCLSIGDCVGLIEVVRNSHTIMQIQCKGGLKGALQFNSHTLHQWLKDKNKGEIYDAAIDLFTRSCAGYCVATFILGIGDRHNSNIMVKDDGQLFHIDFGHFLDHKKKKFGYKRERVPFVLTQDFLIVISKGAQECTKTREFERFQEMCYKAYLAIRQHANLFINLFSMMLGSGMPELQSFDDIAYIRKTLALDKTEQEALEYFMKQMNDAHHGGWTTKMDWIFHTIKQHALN
The target of data set [4] is Serine/threonine-protein kinase mTOR (Homo sapiens, UniProt P42345). Kind of data set: Inhibition of alexa fluor 647-labeled kinase tracer 314 binding to recombinant human N-terminal GST-tagged mTOR (1360 to 2549 residues) expressed in baculovirus expression system measured after 60 mins by TR-FRET based LanthaScreen Eu kinase binding assay. On the technique in general: In TR-FRET formats the signal depends on donor and acceptor labels being close together.

The nature of data set [5]: Cmax in C57BL/6J mouse plasma at 25 mg/kg, po administered as single dose by mass spectrometry based UHPLC analysis. It counts as ADME, organism-based. Further details: route oral, dose 25 mg/kg. Put shortly:
(§2)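 One oral dose of 25 mg/kg to female C57BL/6J mice. Plasma and brain concentrations followed over time, n = 3 per time point (mean).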

Data set [6] is described as follows: Tmax in C57BL/6J mouse plasma at 25 mg/kg, po administered as single dose by mass spectrometry based UHPLC analysis. The data set is classed as ADME, organism-based. The procedure, abridged:
(§3)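 Female C57BL/6J mice given a single oral dose of 25 mg/kg. Plasma and brain levels followed over time (n = 3 per time point, mean). Tmax is the time of maximal concentration.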

Data set [7] is described as follows: Elimination half life in C57BL/6J mouse plasma at 25 mg/kg, po administered as single dose by mass spectrometry based UHPLC analysis. Conditions: read-out: beta t1/2 (converted). It counts as ADME, organism-based. Put shortly:
as §2

The nature of data set [8]: AUC (0 to 8 hrs) in C57BL/6J mouse plasma at 25 mg/kg, po administered as single dose by mass spectrometry based UHPLC analysis. It counts as ADME, organism-based. Also noted: time < 8 hr, route oral, dose 25 mg/kg. Put shortly:
as §2

Data set [9] is described as follows: Clearance in C57BL/6J mouse plasma at 25 mg/kg, po administered as single dose by mass spectrometry based UHPLC analysis. The data set is classed as ADME, organism-based. Put shortly:
as §2

Data set [10] is described as follows: Cmax in C57BL/6J mouse brain at 25 mg/kg, po administered as single dose by mass spectrometry based UHPLC analysis. The data set is classed as ADME, organism-based. Also noted: route oral, dose 25 mg/kg. The procedure, abridged:
as §2

Data set [11] in a line: Tmax in C57BL/6J mouse brain at 25 mg/kg, po administered as single dose by mass spectrometry based UHPLC analysis. It counts as ADME, organism-based. Put shortly:
as §3

Data set [12] is described as follows: Elimination half life in C57BL/6J mouse brain at 25 mg/kg, po administered as single dose by mass spectrometry based UHPLC analysis. The data set is classed as ADME, organism-based. The following applies: read-out: beta t1/2 (converted). Put shortly:
as §2

A short description of data set [13]: AUC (0 to 8 hrs) in C57BL/6J mouse brain at 25 mg/kg, po administered as single dose by mass spectrometry based UHPLC analysis. The data set is classed as ADME, organism-based. Further details: time < 8 hr, route oral, dose 25 mg/kg. The procedure, abridged:
as §2

The subject of data set [14] is Mus musculus. Kind of data set: In vivo inhibition of PI3Kalpha in C57BL/6J mouse assessed as increase in plasma glucose concentration at 25 mg/kg, po measured after 8 hrs by glucoseoxidase-peroxide coupled colorimetric assay. The data set is classed as functional, organism-based. Put shortly: (§4)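 Female C57BL/6J mice given one oral dose (25 mg/kg); plasma insulin and glucose monitored over time, mean ± SEM.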

Data set [15] relates to Mus musculus. Nature of the data set: In vivo inhibition of PI3Kalpha C57BL/6J mouse assessed as increase in plasma insulin concentration at 25 mg/kg, po measured after 8 hrs by ELISA. It counts as functional, organism-based. Put shortly: as §4
On the technique in general: An ELISA detects its analyte on a solid surface through an enzyme-linked reagent.

A short description of data set [16]: AUC (0 to 8 hrs) in male Sprague-Dawley rat plasma at 5 mg/kg, po. It counts as ADME, organism-based. Also noted: time < 8 hr, route oral, dose 5 mg/kg. The procedure, abridged:
(§5)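 Male Sprague Dawley rats, single oral dose of 5 mg/kg. Plasma and brain concentrations measured over 8 h, n = 3, mean ± SEM; AUC0−8 computed from the time course.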

Data set [17] in a line: AUC (0 to 8 hrs) in male Sprague-Dawley rat brain at 5 mg/kg, po. The data set is classed as ADME, organism-based. Further details: time < 8 hr, route oral, dose 5 mg/kg. Conditions: in vivo. Put shortly: as §5
The nature of data set [18]: Substrate activity at human P-glycoprotein stably expressed in MDCK cells at 1 uM measured after 5 to 20 mins by UPLC-MS/MS analysis. It counts as ADME, cell-based. The following applies: time 5-20 min. The procedure, abridged:
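CRISPR canine-MDR1-knockout MDCKII cells stably expressing human MDR1, with the knockout parent line as control. Cells grown 5 days on TransWell filters and preincubated in HBSS 30 min at 37 °C. Compound at 1 μM added apical or basolateral. Receiver sampled at 5, 10 and 20 min; UPLC-MS/MS.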

Data set [19] in a line: Metabolic stability in CD1 mouse hepatocytes assessed as half-life at 5 uM incubated for 3 hrs by LC-MS analysis. The data set is classed as ADME, cell-based, Hepatocyte. The procedure, abridged: (§6)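 Cryopreserved primary hepatocytes in suspension from CD-1 mouse, Sprague-Dawley rat, Beagle dog and human. Compound at 5 μM final (from 10 mM DMSO stock). Samples taken at 0, 15, 60, 90 and 180 min and quenched with ACN plus internal standard. Parent quantified by LC-MS. Hepatocyte-free medium incubations served as negative control; 7-ethoxycoumarin as positive control. Duplicate; CLint per 10^6 cells and t1/2.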

A short description of data set [20]: Metabolic stability in Sprague-Dawley rat hepatocytes assessed as half-life at 5 uM incubated for 3 hrs by LC-MS analysis. The data set is classed as ADME, cell-based, Hepatocyte. The procedure, abridged: as §6
Data set [21] is described as follows: Metabolic stability in Beagle dog hepatocytes assessed as half-life at 5 uM incubated for 3 hrs by LC-MS analysis. It counts as ADME, cell-based, Canis lupus familiaris, Hepatocyte. The procedure, abridged: as §6
A short description of data set [22]: Metabolic stability in human hepatocytes assessed as half-life at 5 uM incubated for 3 hrs by LC-MS analysis. It counts as ADME, cell-based, Hepatocyte. The procedure, abridged:
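Cryopreserved primary hepatocytes in suspension from CD-1 mouse, Sprague-Dawley rat, Beagle dog and human. Compound at 5 μM final (from 10 mM DMSO stock). Parent quantified by LC-MS. Hepatocyte-free medium incubations served as negative control; 7-ethoxycoumarin as positive control. Duplicate; CLint per 10^6 cells and t1/2.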

For `C[C@@H]1COCCN1c1nc(-c2cnc(N)cc2C(F)F)nc(N2CCOC[C@H]2CO)n1`, the pIC50 (commonly the IC50 on a negative log10 scale, so that one unit is a factor of ten) in data set [1] is 5.83; in data set [2] it was below 6.00. Besides, the pKi – broadly, the negative decadic logarithm of the Ki, by convention in mol/L – in [3] was below 6.00; in data set [4], 7.30.
For `C[C@@H]1CN(c2nc(-c3cnc(N)cc3C(F)F)nc(N3CCOC[C@H]3C)n2)C[C@H](C)O1`, the pIC50 was 5.87 in [1] and 6.25 in data set [2]. Moreover, the pKi is below 6.00 in data set [3] and 7.38 in [4].
Regarding `CNC(=O)c1cccc(-c2ccc3c(N4CCOC[C@@H]4C)nc(N4CCOC[C@@H]4C)nc3n2)c1` [VISTUSERTIB], the Cmax (commonly the highest concentration seen after dosing) in [5] was 7190 ng/mL; in data set [10], 286 ng/mL. Further, the Tmax in [6] and in data set [11] was 30 min in each case. Further, the half-life in data set [7] was 450 min; in data set [12] it was 516 min. For the same molecule, the figures for the AUC(0-t) at 8 h in data set [8] and in data set [13] were 33700 ng·h/mL and 1340 ng·h/mL, respectively. In data set [9], the CL/F (as a rule, clearance divided by bioavailability, as obtained after extravascular dosing) is 11 mL/min/kg. The inhibition result in the data set on Mus musculus [14] and with Mus musculus [15] was “inactive” in each case.
Take `C[C@@H]1COCCN1c1nc(-c2cnc(N)cn2)nc2c1C[C@@H]1COCCN21`: the AUC(0-t) (in general, the area under the concentration-time curve up to a stated or last time point) at 8 h in data set [16] is above 5500 ng·h/mL. In [17], this molecule had an AUC below 110 ng·h/g.
In the case of `C[C@@H]1COCCN1c1nc(-c2cnc(N)cc2C(F)F)nc(N2[C@H](C)COC[C@H]2C)n1`, the negative logarithm of the IC50 (pIC50) is 6.30 in data set [1] and 6.41 in data set [2]. Also, the results for the pKi in data set [3] and in data set [4] were below 6.00 and 7.60, respectively.
In the same order, the values of `C[C@@H]1COCCN1c1nc(-c2cnc(N)cc2C(F)F)nc(N2CCOC[C@H]2C)n1` are 6.36, 6.58, 6.33 and 7.85.
In the same order, the values of `C[C@@H]1COCCN1c1nc(-c2cnc(N)cc2C(F)F)nc(N2[C@@H](C)COC[C@@H]2C)n1` are 6.70, 6.87, 6.63 and 8.19.
In the same order, the values of `CC[C@@H]1COCCN1c1nc(-c2cnc(N)cc2C(F)F)nc(N2CCOC[C@H]2C)n1` are 6.64, 6.62, 7.19 and 7.74.
Take `C[C@@H]1COCCN1c1nc(-c2cnc(N)cc2C(F)F)nc(N2CCOCC23CCC3)n1`: the values for the pIC50 in data set [1] and in [2] were 6.57 and 6.72, respectively. The pKi in data set [3] was 6.39; in [4] it was 7.96.
In the same order, the values of `COC[C@@H]1COCCN1c1nc(-c2cnc(N)cc2C(F)F)nc(N2CCOC[C@H]2C)n1` are 6.02, 6.37, below 6.00 and 7.64.
As for `C[C@@H]1COCCN1c1nc(-c2cnc(N)cc2C(F)F)nc(N2CCOCC2)n1`, the pKi in data set [3] is 7.72; in data set [4] it was 8.10. For the same molecule, the Activity result in [18] is “Not Active”.
In the case of `CCOc1ccc2ccc(=O)oc2c1`, the half-life at 5 µM in [19] is 21 min; in data set [20], 55 min; in data set [21], 14 min; in data set [22], 31 min.
Turning to `C[C@@H]1COCCN1c1nc(-c2cnc(N)cc2C(F)F)nc(N2CCOC[C@@H]2C)n1`, the pIC50 in data set [1] is 6.76; in data set [2], 6.86. Also, the pKi was 7.48 in [3] and 7.96 in [4]. For the same molecule, in data set [18], the Activity entry was “Not Active”.
On to `C[C@@H]1COCCN1c1nc(-c2cnc(N)cc2C(F)F)nc(N2C3COCC2C3)n1`, for which the pIC50 in [1] was 5.81; in data set [2], 6.39. Moreover, the pKi in data set [3] is below 6.00; in [4] it was 7.14.
In the same order, the values of `CC[C@H]1COCCN1c1nc(-c2cnc(N)cc2C(F)F)nc(N2CCOC[C@H]2C)n1` are 6.61, 6.62, 7.20 and 7.17.
In the same order, the values of `C[C@@H]1COCCN1c1nc(-c2cnc(N)cc2C(F)F)nc(N2CCOC[C@@H]2CO)n1` are 6.28, 6.33, below 6.00 and 7.55.
